Measured values from ChEMBL document CHEMBL3817843, “Understanding Oxadiazolothiazinone Biological Properties: Negative Inotropic Activity versus Cytochrome P450-Mediated Metabolism” (J Med Chem, 2016).
Blank lines part the entries; values can stand above or below the compound they belong to.

Key:
[1] = Half life in human liver microsomes assessed as CYP-mediated compound degradation at 1 uM by LC-MS analysis
Liver microsome = assay: Stability in human liver microsomes at 1 uM after 2 to 60 mins by LC-MS analysis in absence of NADPH
Cytochrome P450 2D6 = Cytochrome P450 2D6 (Homo sapiens, UniProt P10635); assay: Inhibition of CYP2D6 in human liver microsomes using dextromethorphan as substrate after 10 mins by LC-MS analysis
Cytochrome P450 2D6, sequence (P10635 whole entry): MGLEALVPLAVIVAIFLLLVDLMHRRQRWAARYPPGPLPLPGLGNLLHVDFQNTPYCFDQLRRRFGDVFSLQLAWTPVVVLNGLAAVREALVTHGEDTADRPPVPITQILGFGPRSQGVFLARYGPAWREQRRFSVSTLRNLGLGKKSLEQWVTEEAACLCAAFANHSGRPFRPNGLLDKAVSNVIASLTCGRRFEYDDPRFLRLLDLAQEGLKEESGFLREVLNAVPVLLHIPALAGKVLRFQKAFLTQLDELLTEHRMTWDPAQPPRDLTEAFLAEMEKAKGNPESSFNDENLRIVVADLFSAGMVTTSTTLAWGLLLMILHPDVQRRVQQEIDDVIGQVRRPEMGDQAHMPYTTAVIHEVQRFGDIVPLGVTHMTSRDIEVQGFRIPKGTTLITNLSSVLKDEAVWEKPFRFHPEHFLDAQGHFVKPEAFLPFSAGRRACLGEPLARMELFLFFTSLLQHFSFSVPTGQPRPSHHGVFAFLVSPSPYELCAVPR

Cytochrome P450 3A4 [2] = biological target: T1, Cytochrome P450 3A4 (Homo sapiens, UniProt P08684); assay: Inhibition of CYP3A4 in human liver microsomes using midazolam as substrate after 4 mins by LC-MS analysis
T1 sequence (P08684 whole entry): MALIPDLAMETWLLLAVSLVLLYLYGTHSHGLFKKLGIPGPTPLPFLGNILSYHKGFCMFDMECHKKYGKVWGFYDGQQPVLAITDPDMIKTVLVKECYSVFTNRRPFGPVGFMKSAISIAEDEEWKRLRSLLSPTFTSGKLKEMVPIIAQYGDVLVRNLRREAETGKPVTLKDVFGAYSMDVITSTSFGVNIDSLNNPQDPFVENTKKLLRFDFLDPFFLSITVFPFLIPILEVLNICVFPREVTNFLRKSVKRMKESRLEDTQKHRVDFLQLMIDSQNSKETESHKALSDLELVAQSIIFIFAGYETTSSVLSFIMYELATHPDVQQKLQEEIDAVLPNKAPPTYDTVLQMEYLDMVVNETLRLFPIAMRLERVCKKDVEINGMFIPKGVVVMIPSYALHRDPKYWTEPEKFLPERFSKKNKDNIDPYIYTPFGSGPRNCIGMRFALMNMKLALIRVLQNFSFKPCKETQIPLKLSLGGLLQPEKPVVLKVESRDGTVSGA

Cytochrome P450 2C9 = Cytochrome P450 2C9 (Homo sapiens, UniProt P11712); assay: Inhibition of CYP2C9 in human liver microsomes using tolbutamide as substrate after 20 mins by LC-MS analysis
Cytochrome P450 2C9, sequence (P11712 whole entry): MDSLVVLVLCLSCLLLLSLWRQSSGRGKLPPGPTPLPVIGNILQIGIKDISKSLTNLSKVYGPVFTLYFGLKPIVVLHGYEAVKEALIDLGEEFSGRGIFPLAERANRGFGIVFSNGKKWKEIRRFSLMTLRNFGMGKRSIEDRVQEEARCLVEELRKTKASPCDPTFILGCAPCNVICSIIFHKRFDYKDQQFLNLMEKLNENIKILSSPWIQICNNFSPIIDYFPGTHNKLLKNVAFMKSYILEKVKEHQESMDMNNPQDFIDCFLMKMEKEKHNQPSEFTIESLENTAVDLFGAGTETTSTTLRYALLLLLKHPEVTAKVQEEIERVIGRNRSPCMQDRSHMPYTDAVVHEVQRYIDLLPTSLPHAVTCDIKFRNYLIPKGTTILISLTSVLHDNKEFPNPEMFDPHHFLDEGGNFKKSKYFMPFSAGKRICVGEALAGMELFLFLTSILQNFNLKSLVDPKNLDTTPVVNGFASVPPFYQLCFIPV

Cytochrome P450 1A2 = biological target: T2, Cytochrome P450 1A2 (Homo sapiens, UniProt P05177); assay: Inhibition of CYP1A2 in human liver microsomes using phenacetin as substrate after 30 mins by LC-MS analysis
T2 sequence (P05177 whole entry): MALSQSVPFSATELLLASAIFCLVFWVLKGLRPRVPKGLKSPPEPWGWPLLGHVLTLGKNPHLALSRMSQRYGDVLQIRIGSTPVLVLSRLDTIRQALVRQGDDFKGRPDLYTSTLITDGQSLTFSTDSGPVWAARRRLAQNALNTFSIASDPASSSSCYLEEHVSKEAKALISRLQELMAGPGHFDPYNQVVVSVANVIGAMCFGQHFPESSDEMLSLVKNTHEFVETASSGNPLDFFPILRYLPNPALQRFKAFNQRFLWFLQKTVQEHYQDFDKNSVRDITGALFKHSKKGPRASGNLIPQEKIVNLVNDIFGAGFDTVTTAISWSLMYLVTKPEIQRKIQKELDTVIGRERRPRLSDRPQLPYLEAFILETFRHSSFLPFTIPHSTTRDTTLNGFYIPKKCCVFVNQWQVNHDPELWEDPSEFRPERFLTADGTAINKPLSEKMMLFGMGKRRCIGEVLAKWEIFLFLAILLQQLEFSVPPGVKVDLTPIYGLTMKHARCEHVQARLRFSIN

Cytochrome P450 2C19 = Cytochrome P450 2C19 (Homo sapiens, UniProt P33261); assay: Inhibition of CYP2C19 in human liver microsomes using (S)-mephenytoin as substrate after 40 mins by LC-MS analysis
Cytochrome P450 2C19, sequence (P33261 whole entry): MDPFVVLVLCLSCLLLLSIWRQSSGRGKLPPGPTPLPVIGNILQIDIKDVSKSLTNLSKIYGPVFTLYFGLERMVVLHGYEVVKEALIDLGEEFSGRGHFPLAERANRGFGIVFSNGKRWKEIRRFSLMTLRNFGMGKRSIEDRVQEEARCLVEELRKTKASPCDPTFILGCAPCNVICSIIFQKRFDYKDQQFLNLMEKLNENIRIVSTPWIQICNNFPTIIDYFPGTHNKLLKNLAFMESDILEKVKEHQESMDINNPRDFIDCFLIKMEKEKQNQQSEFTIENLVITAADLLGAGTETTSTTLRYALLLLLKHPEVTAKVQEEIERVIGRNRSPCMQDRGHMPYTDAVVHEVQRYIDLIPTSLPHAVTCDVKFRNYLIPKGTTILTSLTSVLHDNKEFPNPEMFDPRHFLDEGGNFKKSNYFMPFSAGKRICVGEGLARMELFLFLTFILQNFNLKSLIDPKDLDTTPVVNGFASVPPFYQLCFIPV

Cytochrome P450 3A4 [3] = biological target: T1, Cytochrome P450 3A4; assay: Inhibition of CYP3A4 in human liver microsomes using testosterone as substrate after 5 mins by LC-MS analysis
in vitro = conditions: human, liver microsomes
Left cardiac atrium [4] = assay: Negative inotropic activity in potassium depolarized guinea pig left atrium assessed as reduction in developed tension after 30 mins; format: functional; conditions: Cavia porcellus, 0.5 h
Summary of the method: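 Guinea pig left atria electrically driven at 1 Hz. EC50 taken from log concentration−response curves by Litchfield and Wilcoxon probit analysis, n = 6−7. Not calculated when the maximum effect was below 50%.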

Left cardiac atrium [5] = assay: Negative inotropic activity in potassium depolarized guinea pig left atrium assessed as reduction in developed tension at 10^-4 M after 30 mins; format: functional, Cavia porcellus; design: scale not given: the % may be the effect or the level left
Aorta [6] = assay: Vasorelaxant activity in potassium depolarized guinea pig aorta assessed as inhibition of calcium-induced contraction at 10^-4 M after 30 mins; format: functional, Cavia porcellus; design: scale not given: the % may be the effect or the level left
Summary of the method: (§1)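 Guinea pig aortic strips depolarized with K+ (80 mM). Calcium-induced contraction measured; inhibition expressed as percent change from control, n = 3−5.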

Right cardiac atrium [7] = assay: Negative chronotropic activity in potassium depolarized guinea pig right atrium assessed as reduction in atrial rate at 10^-4 M after 30 mins; format: functional, Cavia porcellus; design: scale not given: the % may be the effect or the level left
Right cardiac atrium [8] = assay: Negative chronotropic activity in potassium depolarized guinea pig right atrium assessed as reduction in atrial rate at 50 uM after 30 mins; format: functional, Cavia porcellus; design: scale not given: the % may be the effect or the level left
Left cardiac atrium [9] = assay: Negative inotropic activity in potassium depolarized guinea pig left atrium assessed as reduction in developed tension at 10^-5 M after 30 mins; format: functional, Cavia porcellus; design: scale not given: the % may be the effect or the level left
Left cardiac atrium [10] = assay: Negative inotropic activity in potassium depolarized guinea pig left atrium assessed as reduction in developed tension at 50 uM after 30 mins; format: functional, Cavia porcellus; design: scale not given: the % may be the effect or the level left
[11] = Relaxant activity in potassium depolarized guinea pig ileum longitudinal smooth muscle assessed as inhibition of calcium-induced contraction at 10^-4 M after 30 mins; format: functional, Cavia porcellus; design: scale not given: the % may be the effect or the level left
[12] = Relaxant activity in potassium depolarized guinea pig ileum longitudinal smooth muscle assessed as inhibition of calcium-induced contraction after 30 mins; format: functional, tissue-based; conditions: Cavia porcellus, 0.5 h
Aorta [13] = assay: Vasorelaxant activity in potassium depolarized guinea pig aorta assessed as inhibition of calcium-induced contraction at 50 uM after 30 mins; format: functional, Cavia porcellus; design: scale not given: the % may be the effect or the level left; summary of the method: as §1
Left cardiac atrium [14] = assay: Negative inotropic activity in potassium depolarized guinea pig left atrium assessed as reduction in developed tension at 10^-6 M after 30 mins; format: functional, Cavia porcellus; design: scale not given: the % may be the effect or the level left
Right cardiac atrium [15] = assay: Negative chronotropic activity in potassium depolarized guinea pig right atrium assessed as reduction in atrial rate at 10^-6 M after 30 mins; format: functional, Cavia porcellus; design: scale not given: the % may be the effect or the level left
[16] = Relaxant activity in potassium depolarized guinea pig ileum longitudinal smooth muscle assessed as inhibition of calcium-induced contraction at 5 uM after 30 mins; format: functional, Cavia porcellus; design: scale not given: the % may be the effect or the level left
Aorta [17] = assay: Vasorelaxant activity in potassium depolarized guinea pig aorta assessed as inhibition of calcium-induced contraction at 10^-4 M; format: functional, Cavia porcellus; design: scale not given: the % may be the effect or the level left; summary of the method: as §1
Left cardiac atrium [18] = assay: Negative inotropic activity in potassium depolarized guinea pig left atrium assessed as reduction in developed tension at 10^-5 M; format: functional, Cavia porcellus; design: scale not given: the % may be the effect or the level left
Right cardiac atrium [19] = assay: Negative chronotropic activity in potassium depolarized guinea pig right atrium assessed as reduction in atrial rate after 30 mins; format: functional; conditions: Cavia porcellus, 0.5 h
[20] = Relaxant activity in potassium depolarized guinea pig ileum longitudinal smooth muscle assessed as inhibition of calcium-induced contraction at 50 uM after 30 mins; format: functional, Cavia porcellus; design: scale not given: the % may be the effect or the level left
Left cardiac atrium [21] = assay: Negative inotropic activity in potassium depolarized guinea pig left atrium assessed as reduction in developed tension at 5 uM after 30 mins; format: functional, Cavia porcellus; design: scale not given: the % may be the effect or the level left

half-life at 1 µM [1]: > 250 min
Stability (Liver microsome): Stable
IC50 (Cytochrome P450 2D6): 7.1 µM
IC50 (Cytochrome P450 3A4 [2]): > 20 µM
IC50 (Cytochrome P450 2C9): 6.6 µM
IC50 (Cytochrome P450 1A2): 5 µM
IC50 (Cytochrome P450 2C19): 1 µM
IC50 (Cytochrome P450 3A4 [3]): > 20 µM
microsomal CLint at 1 µM (in vitro): < 7 µL/min/mg
SMILES: CC1=CSC(OCC(F)(F)F)(c2ccc(Br)cc2)c2noc(=O)n21 (centres undefined)

EC50 (Left cardiac atrium [4]): 0.87 µM
SMILES: CC1=CSC(OCC2CCCCC2)(c2ccccc2)c2noc(=O)n21 (centres undefined)
Activity (Left cardiac atrium [5]): 56%
Activity (Aorta [6]): 14%
Activity (Right cardiac atrium [7]): 2%

EC50 (Left cardiac atrium [4]): 0.43 µM
SMILES: COc1ccc(C2(OC(C)C)SC=C(C)n3c2noc3=O)cc1 (centres undefined)
Activity (Right cardiac atrium [8]): 14%
Activity (Aorta [6]): 11%
Activity (Left cardiac atrium [9]): 69%

EC50 (Left cardiac atrium [4]): 0.28 µM
SMILES: O=c1onc2n1-c1ccccc1SC2(OCC1CCCCC1)c1ccccc1 (centres undefined)
Activity (Left cardiac atrium [10]): 86%
Activity (Aorta [6]): 3%
Activity (Right cardiac atrium [7]): 6%

Stability (Liver microsome): Stable
IC50 (Cytochrome P450 2D6): > 20 µM
IC50 (Cytochrome P450 3A4 [2]): > 20 µM
IC50 (Cytochrome P450 2C9): > 20 µM
IC50 (Cytochrome P450 1A2): > 20 µM
IC50 (Cytochrome P450 2C19): 10.8 µM
IC50 (Cytochrome P450 3A4 [3]): > 20 µM
SMILES: O=c1onc2n1-c1ccccc1SC2(OCC(F)(F)F)c1ccc(Br)cc1 (centres undefined)

EC50 (Left cardiac atrium [4]): 0.48 µM
SMILES: COc1ccccc1C1(OCC2CCCCC2)SC=C(C)n2c1noc2=O (centres undefined)
Activity (Left cardiac atrium [10]): 89%
Activity (Right cardiac atrium [8]): 22%
Activity (Aorta [6]): 17%

EC50 (Left cardiac atrium [4]): 0.39 µM
IC50 [12]: 14.5 µM
SMILES: O=c1onc2n1-c1ccccc1SC2(OCC(F)(F)F)c1ccccc1 (centres undefined)
Activity [11]: 75%
Activity (Left cardiac atrium [10]): 75%
Activity (Aorta [6]): 6%
Activity (Right cardiac atrium [7]): 13%

EC50 (Left cardiac atrium [4]): 0.1 µM
SMILES: COc1ccc(C2(O)Sc3ccccc3-n3c2noc3=O)cc1 (centres undefined)
Activity (Aorta [13]): 19%
Activity (Left cardiac atrium [14]): 95%
Activity (Right cardiac atrium [8]): 26%

IC50 [12]: 0.11 µM
SMILES: COc1ccc([C@@H]2Sc3ccccc3N(CCN(C)C)C(=O)[C@@H]2OC(C)=O)cc1 [DILTIAZEM]
Activity (Right cardiac atrium [15]): 94%
Activity [16]: 98%
Activity (Aorta [6]): 88%
Activity (Aorta [17]): 88%
Activity (Left cardiac atrium [9]): 78%
Activity (Left cardiac atrium [18]): 78%
EC30 (Right cardiac atrium [19]): 0.07 µM

half-life at 1 µM [1]: 20 min
Stability (Liver microsome): Stable
IC50 (Cytochrome P450 2D6): 16.9 µM
EC50 (Left cardiac atrium [4]): 0.22 µM
IC50 (Cytochrome P450 3A4 [2]): > 20 µM
IC50 (Cytochrome P450 2C9): > 20 µM
IC50 (Cytochrome P450 1A2): > 20 µM
IC50 (Cytochrome P450 2C19): 4.8 µM
IC50 (Cytochrome P450 3A4 [3]): 19.1 µM
IC50 [12]: 11.6 µM
microsomal CLint at 1 µM (in vitro): 86 µL/min/mg
SMILES: CCOC1(c2ccccc2)SC=C(C)n2c1noc2=O (centres undefined)
Activity [20]: 89%
Activity (Right cardiac atrium [15]): 11%
Activity (Aorta [6]): 32%
Activity (Left cardiac atrium [9]): 86%

SMILES: O=c1onc2n1C=CSC2(O)c1ccccc1 (centres undefined)
Activity (Aorta [13]): 11%
Activity (Left cardiac atrium [10]): 74%
Activity (Right cardiac atrium [8]): 14%

Stability (Liver microsome): Stable
IC50 (Cytochrome P450 2D6): 16.5 µM
EC50 (Left cardiac atrium [4]): 0.14 µM
IC50 (Cytochrome P450 3A4 [2]): > 20 µM
IC50 (Cytochrome P450 2C9): 18.4 µM
IC50 (Cytochrome P450 1A2): > 20 µM
IC50 (Cytochrome P450 2C19): 2.4 µM
IC50 (Cytochrome P450 3A4 [3]): > 20 µM
IC50 [12]: 9.82 µM
SMILES: CC1=CSC(OCC(F)(F)F)(c2ccccc2)c2noc(=O)n21 (centres undefined)
Activity [11]: 95%
Activity (Left cardiac atrium [21]): 79%
Activity (Aorta [6]): 28%
Activity (Right cardiac atrium [7]): 6%

EC50 (Left cardiac atrium [4]): 1.29 µM
SMILES: O=c1onc2n1-c1ccccc1SC2(O)c1ccccc1 (centres undefined)
Activity (Left cardiac atrium [10]): 97%
Activity (Right cardiac atrium [8]): 10%
Activity (Aorta [6]): 21%

EC50 (Left cardiac atrium [4]): 0.52 µM
SMILES: COc1ccc(C2(O)SC=C(C)n3c2noc3=O)cc1 (centres undefined)
Activity (Aorta [13]): 18%
Activity (Left cardiac atrium [10]): 76%
Activity (Right cardiac atrium [8]): 12%
